Source: ChEMBL document CHEMBL1148341, “Selective inhibition of Trypanosoma brucei 6-phosphogluconate dehydrogenase by high-energy intermediate and transition-state analogues” (J Med Chem, 2004)

Columns and labels:
[1] = test system: L6; test: In vitro cytotoxic activity against L6 cells; format: functional, cell-based; conditions: Rattus norvegicus
[2] = test system: Trypanosoma cruzi; test: In vitro antiparasitic activity was determined against Trypanosoma cruzi; format: functional, organism-based
How it was run: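 L-6 rat myoblasts (2000 cells/well, RPMI 1640, 10% FBS, 2 mM L-glutamine) infected after 24 h with 5000 T. cruzi Tulahuen C2C4 LacZ trypomastigotes plus serial drug dilutions; 4 days at 37 °C, 5% CO2. MIC read microscopically; for IC50, CPRG/Nonidet added, colour read at 540 nm after 2–4 h, IC50 from sigmoidal curve.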

[3] = test system: Trypanosoma brucei; test: In vitro antiparasitic activity was determined against Trypanosoma brucei; format: functional, organism-based
[4] = test system: Plasmodium falciparum; test: In vitro antiparasitic activity against Plasmodium falciparum; format: functional, organism-based
[5] = test system: Leishmania donovani; test: In vitro antiparasitic activity was determined against Leishmania donovani; format: functional, organism-based
How it was run: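 Mouse peritoneal macrophages in RPMI 1640 with 10% heat-inactivated FBS, infected after 24 h with L. donovani amastigotes (3:1 amastigotes to macrophages); free amastigotes removed at 4 h. Next day, drug dilutions added; 96 h at 37 °C, 5% CO2. Slides methanol-fixed and Giemsa-stained; infected vs noninfected macrophages counted microscopically as % of control; IC50 by linear regression.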

[6] = target: 6-phosphogluconate dehydrogenase (Ovis aries) (UniProt P00349); test: Inhibition constant against 6-phosphogluconate dehydrogenase of sheep liver; NI denotes no inhibition
Chain of 6-phosphogluconate dehydrogenase (Ovis aries) (P00349 whole entry, looked up): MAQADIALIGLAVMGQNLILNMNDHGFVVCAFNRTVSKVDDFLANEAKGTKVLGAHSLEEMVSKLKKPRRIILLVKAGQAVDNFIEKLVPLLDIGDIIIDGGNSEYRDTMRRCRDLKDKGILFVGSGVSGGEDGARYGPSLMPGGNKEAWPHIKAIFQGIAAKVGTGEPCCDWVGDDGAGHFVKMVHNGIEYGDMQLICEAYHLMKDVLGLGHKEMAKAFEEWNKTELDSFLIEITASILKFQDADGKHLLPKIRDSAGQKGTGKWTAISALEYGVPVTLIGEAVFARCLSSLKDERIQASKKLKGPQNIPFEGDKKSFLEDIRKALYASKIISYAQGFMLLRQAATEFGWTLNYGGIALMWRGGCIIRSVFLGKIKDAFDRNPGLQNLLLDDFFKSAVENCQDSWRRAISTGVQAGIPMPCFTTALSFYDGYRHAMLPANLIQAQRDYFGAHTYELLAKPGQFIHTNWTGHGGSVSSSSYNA

[7] = target: 6-phosphogluconate dehydrogenase (Trypanosoma brucei) (UniProt P31072); test: Inhibition constant against 6-phosphogluconate dehydrogenase of Trypanosoma brucei expressed in Escherichia coli; NI denotes no inhibition
Chain of 6-phosphogluconate dehydrogenase (Trypanosoma brucei) (P31072 whole entry, looked up): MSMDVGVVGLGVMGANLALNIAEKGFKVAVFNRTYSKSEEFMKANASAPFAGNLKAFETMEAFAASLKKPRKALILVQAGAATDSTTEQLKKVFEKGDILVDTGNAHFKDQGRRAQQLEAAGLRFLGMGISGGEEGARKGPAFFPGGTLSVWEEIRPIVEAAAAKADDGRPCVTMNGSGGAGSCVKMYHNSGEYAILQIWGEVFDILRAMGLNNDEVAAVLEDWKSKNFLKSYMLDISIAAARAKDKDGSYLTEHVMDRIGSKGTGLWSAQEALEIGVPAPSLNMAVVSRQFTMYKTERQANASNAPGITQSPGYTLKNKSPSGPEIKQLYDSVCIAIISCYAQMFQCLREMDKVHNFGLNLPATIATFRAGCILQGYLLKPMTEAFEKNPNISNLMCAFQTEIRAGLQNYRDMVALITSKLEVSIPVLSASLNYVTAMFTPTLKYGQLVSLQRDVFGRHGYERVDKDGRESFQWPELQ

[8] = test system: L6; test: In vitro cytotoxic activity was determined against L6 cells; format: functional, cell-based, Rattus norvegicus

| IC50 [2] [µM] | IC50 [3] [µM] | IC50 [4] [µM] | IC50 [5] [µM] | Ki [6] | Ki [7] | SMILES | IC50 [1] [µM] | IC50 [8] |
| --- | --- | --- | --- | --- | --- | --- | --- | --- |
| 131 | 212 | > 196 |  |  |  | CC1(C)O[C@H](COP(=O)(O)O)[C@H](C(N)=O)O1 | > 220 |  |
| > 282 | 61 | ~157 | > 94 |  |  | O=C(NO)[C@H](OC1CCCO1)[C@@H](CCO)OC1CCCO1 (stereo partly drawn) |  |  |
| 215 | > 304 | > 169 | > 101 |  |  | CC1(C)OC[C@H](CSCC(=O)OCc2ccccc2)O1 |  |  |
| > 418 | 277 | > 232 | > 139 |  |  | NC(=O)[C@H](O)[C@H](O)COP(=O)(O)O | > 418 |  |
| > 285 | 229 | > 159 |  |  |  | CC(=O)O[C@H](COP(=O)(O)O)[C@@H](OC(C)=O)C(=O)NO | > 285 |  |
| > 296 | 113 | > 164 | > 99 |  |  | CC(=O)O[C@H](COP(=O)(O)O)C[S+]([O-])CC(=O)O (stereo partly drawn) |  | Not Active |
| > 343 | 244 | > 191 |  |  |  | O=C(O)C[S+]([O-])C[C@H](O)COP(=O)(O)O (stereo partly drawn) | 343 |  |
| > 32 | 3.5 | 53 | 30 |  |  | CC1(C)O[C@H](CO)[C@H](C(=O)NOCc2ccccc2)O1 | 37 |  |
| > 332 | > 332 | > 184 | > 111 |  |  | CC1(C)O[C@H](COP(=O)(O)O)[C@H](C(=O)NO)O1 | > 332 |  |
| > 166 | 126 | > 92 | > 55 |  |  | CC1(C)O[C@H](COP(=O)(OCc2ccccc2)OCc2ccccc2)[C@H](C(=O)NOCc2ccccc2)O1 |  |  |
| > 154 | 60 | > 85 | > 17 | Not Active | Not Active | CC(=O)O[C@H](COP(=O)(OCc1ccccc1)OCc1ccccc1)[C@@H](OC(C)=O)C(=O)NOCc1ccccc1 |  |  |
| > 389 | > 389 | > 216 | > 130 |  |  | O=C(NO)[C@H](O)[C@H](O)COP(=O)(O)O | 269 |  |

The next lines start with the compound.

| SMILES | IC50 [2] [µM] | IC50 [3] [µM] | IC50 [4] [µM] | IC50 [5] [µM] | Ki [6] | Ki [7] | IC50 [1] [µM] | IC50 [8] |
| --- | --- | --- | --- | --- | --- | --- | --- | --- |
| CC(=O)O[C@H](COP(=O)(OCc1ccccc1)OCc1ccccc1)C[S+]([O-])CC(=O)OCc1ccccc1 (stereo partly drawn) | > 157 | 36 | 18 | 27 | Not Active | Not Active | 60 |  |
| CC(=O)O[C@H](COP(=O)(OCc1ccccc1)OCc1ccccc1)CSCC(=O)OCc1ccccc1 | > 161 | 137 | 62 | 28 |  |  |  |  |
| O=C1OC[C@@H](OC2CCCO2)[C@H]1OC1CCCO1 (stereo partly drawn) | > 315 | 113 | 78 | > 105 |  |  |  |  |
| O=C1OC[C@@H](O)[C@H]1O |  |  |  |  |  |  |  | Not Active |
| O=C(NO)[C@H](O)[C@H](O)CO | 290 | 116 | 18 | > 199 |  |  |  |  |
| CC1(C)O[C@@H]2COC(=O)[C@@H]2O1 | > 569 | 262 | > 316 | > 190 |  |  |  | Not Active |
| O=C(C[S+]([O-])C[C@H](O)COP(=O)(OCc1ccccc1)OCc1ccccc1)OCc1ccccc1 (stereo partly drawn) | > 169 | 82 | > 94 | > 56 | Not Active | Not Active |  |  |
| O=C(NOCc1ccccc1)[C@H](O)[C@H](O)COP(=O)(OCc1ccccc1)OCc1ccccc1 | > 179 | 130 | > 100 | 33 |  |  |  |  |
| O=C(C[S+]([O-])C[C@@H](COP(=O)(OCc1ccccc1)OCc1ccccc1)OC1CCCO1)OCc1ccccc1 (stereo partly drawn) | 82 | 73 | 7 |  | Not Active | Not Active | 91 |  |
| CC(=O)O[C@H](COP(=O)(OCc1ccccc1)OCc1ccccc1)[C@@H](OC(C)=O)C(=O)N(OCc1ccccc1)C(C)=O | > 143 | 49 | > 80 | > 48 |  |  |  |  |
| O=C(CSC[C@H](O)CO)OCc1ccccc1 | 212 | 75 | > 195 | > 117 |  |  |  |  |
| O=C(CSC[C@H](O)COP(=O)(OCc1ccccc1)OCc1ccccc1)OCc1ccccc1 | 124 | 47 | 65 | 23 |  |  |  |  |
